# A selection: hits, their analogues and other compounds. The true share with any hit is near 3.1%.
# EWS-Fli inh = EWS/Fli-driven NR0B1 reporter inhibitors, primary screen, A673 cells, NR0B1 luciferase, luminescence, MLPCN library. 350,000 compounds, 0.67% hits. AID 651661, 2012. viability-normalised. inhibition, % at 12.6 µM;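 active = mean inhibition of at least 50% after viability correction, with every replicate also passing that limit; inconclusive = mean reaches 50% but only one of two replicates passes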;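 also: firefly luciferase signal divided by Alamar Blue viability fluorescence both relative to DMSO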
# HIV Env fusion = inhibitors of HIV-1 Env-driven cell-cell fusion, primary screen, HeLa-JRFL effector, CEM21 target cells, luciferase. inhibition, % at 12.3 µM. 360,000 compounds, 1.1% hits;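 active = mean replicate inhibition score of at least 50 and every replicate individually at or above 50; inconclusive = only one of the two criteria met; inactive = mean below 50 and not all replicates reaching 50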
# PAX8 inh HTS = inhibitors of PAX8-driven TPO luciferase reporter, primary screen, RMG-I cells, single concentration; 360,000 compounds, 1.2% hits; AID 652154, 2013; inhibition, % at 12.6 µM; SteadyGlo, 24 h;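 active = mean replicate inhibition at least 60% with every replicate also reaching 60%; inconclusive = only one of the two criteria is met; inactive = mean below 60% and not all replicates reaching 60%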;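 also: luciferase light reporting Pax8 driven TPO promoter activity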
# FN deposit inh = inhibitors of fibronectin matrix deposition, primary screen, AH1F cells, Alexa488-fibronectin fluorescence, plate reader; inhibition, % at 12.6 µM; 350,000 compounds, 0.086% hits; AH1F fibroblasts, overnight;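 active = mean inhibition across replicates of 30% or more, regardless of how many single replicates reach that level; inconclusive = mean under 30% yet at least half of replicates reach 30%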
#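 Material: AH1F fibroblast monolayer depositing Alexa488-labelled fibronectin into matrix | Input: 10000 AH1F cells/well | Medium: DMEM plus 2% serum, read in PBS | Reagent: Alexa488-fibronectin, 24 nM final in well | Compound dosing: One dose per compound, pinned | Schedule: 1 h adhesion, overnight exposure | Measured by: Fluorescence at 485 nm excitation, 525 nm emission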
# PGC1a acetyl inh = inhibitors of PGC1a acetylation signal, primary screen, cell-based, U2OS, AlphaScreen, inhibitor mode | AlphaScreen anti-acetyl-lysine; with virally co-expressed GCN5 acetyltransferase | inhibition, % at 15.6 µM | 350,000 compounds, 0.17% hits | AID 651687, 2012;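 active = every replicate shows inhibition of at least 40%; inconclusive = mean inhibition at least 40% but some replicate below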
# FGF22 binding = binders of human FGF22 protein, primary screen, FGF22 synaptogenesis inhibitor project, biophysical, thermal shift, single point. recombinant FGF22 thermal shift, SYPRO orange fluorescence; percent of sucrose octasulfate shift, DMSO zero. Fibroblast growth factor 22 (Homo sapiens), Q9HCT0. 340,000 compounds, 1.5% hits. activity (Tm shift, normalised), % at 9.99 µM;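 active = mean Tm shift, scaled 0 neutral to 100 positive control, at about 1.3% or above, every replicate too, limit read from the data; inconclusive = no clear call, values can overlap the other calls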
# Target sequence (Q9HCT0 whole entry, looked up): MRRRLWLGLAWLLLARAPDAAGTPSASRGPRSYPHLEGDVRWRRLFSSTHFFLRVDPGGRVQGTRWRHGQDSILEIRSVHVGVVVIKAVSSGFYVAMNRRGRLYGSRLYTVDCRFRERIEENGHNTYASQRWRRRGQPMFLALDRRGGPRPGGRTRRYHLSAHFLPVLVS
# Hits are given with their value; - = inactive; ? = inconclusive; . = not tested or not shown.
SMILES,EWS-Fli inh,HIV Env fusion,PAX8 inh HTS,FN deposit inh,PGC1a acetyl inh,FGF22 binding
CCC(=O)Nc1ccc2c(c1)C(=O)N(C)C[C@H](OC)[C@H](C)CN(CC1CC1)[C@H](C)CO2,-,.,-,-,-,-
Cc1ccc(S(=O)(=O)N(C)C[C@H]2OCCCC[C@H](C)Oc3ccc(NC(=O)NC(C)C)cc3C(=O)N([C@H](C)CO)C[C@@H]2C)cc1,-,-,-,-,-,.
O=C(Cc1cccnc1)N1[C@H](CO)[C@H](c2ccccc2)[C@@H]1CNCC1CCC1,-,.,-,-,-,-
C[C@H](CO)N1C[C@H](C)[C@@H](CN(C)C(=O)Nc2cc(F)ccc2F)Oc2cc(/C=C/c3ccccc3)ccc2S1(=O)=O,-,-,66,-,-,-
C[C@H](CO)N1C[C@H](C)[C@H](CN(C)C(=O)c2ccccn2)Oc2ncc(-c3ccccc3)cc2C1=O,-,-,.,.,-,-
COc1ccc(C)cc1N1C(=N)/C(=C2/Nc3ccccc3S2)C(c2ccccc2)C1=O (centres undefined),66.2,-,-,-,-,-
Cc1cc(Oc2ccc(C#N)cc2)nc(NCc2ccccc2)n1,.,61,-,-,-,.
COc1ccc2[nH]cc(/C=N/NS(=O)(=O)c3ccc(C)cc3)c2c1,-,-,-,-,.,-
C[C@H](CO)N1C[C@H](C)[C@H](CN(C)Cc2ccccc2)Oc2ccc(NC(=O)Nc3ccc(C(F)(F)F)cc3)cc2CC1=O,-,-,-,.,.,-
O=C(Nc1ccccc1)NC1(c2cn(CC(=O)N3CCN(c4ccccc4)CC3)nn2)CCCCC1,-,-,.,.,-,-
CN(C)CCNc1c2c(nc3ccccc13)CCC2,-,-,-,-,-,-
C[C@@H]1CCCCO[C@H](CN(C)C(=O)C2CCCCC2)[C@H](C)CN([C@H](C)CO)C(=O)c2cc(NS(=O)(=O)c3ccc(Cl)cc3)ccc2O1,-,-,67,-,-,-
O=C(CNC(=O)c1ccco1)N=Nc1c(O)n(CCc2ccccc2)c2ccccc12,56,-,-,-,-,-
CCNS(=O)(=O)c1c(C)cc(C)c(N(C)S(=O)(=O)c2ccccc2)c1C,-,-,-,-,.,43
C[C@@H]1CN([C@@H](C)CO)S(=O)(=O)c2ccc(C#C[C@@H](C)O)cc2O[C@H]1CN(C)Cc1ccccn1,-,-,.,.,-,-
CCCCc1ccc(NC(=S)N2CCN(c3ncccn3)CC2)cc1,-,-,-,-,-,43.0
CCCN1[C@@H]2c3ccc(-c4ccc(F)cc4)c(=O)n3C[C@@H]2[C@@H](CO)[C@@H]1C(=O)OC,-,.,-,.,.,-
CC(NC(=O)CSc1ccc(S(=O)(=O)N2CCOCC2)cn1)c1ccc(Cl)cc1Cl (centres undefined),-,.,-,30,-,-
C/C(=N\Nc1ccc2nncn2n1)c1ccccn1,-,-,63,-,-,.
CCCNC(=O)NC[C@H]1[C@H](c2ccc(C3=CCCC3)cc2)[C@H](CO)N1C(=O)CC,-,.,-,-,-,-
CN(C)c1ccc2c(c1)[C@@H]1C[C@@H](CC(=O)NCCc3ccccc3)O[C@@H](CO)[C@@H]1O2,-,-,-,.,-,-
O=C(Nc1ccc(Cl)c(Cl)c1)Nc1ccccc1NS(=O)(=O)c1cccs1,-,-,-,-,-,1.7
Cc1ccc2c(c1)C=CC(C#N)N2C(=O)c1ccccc1 (centres undefined),?,-,-,-,.,-
CCOC(=O)[C@H]1[C@H]2COc3ccc(Br)cc3[C@@H]2N2C(=O)c3c(C)cc(C)cc3NC(=O)[C@@]12C,-,67,-,-,-,-
O=C(Nc1ccc(O)c(-c2nc3ccccc3o2)c1)C1(c2ccc([N+](=O)[O-])cc2)CCCC1,.,55,-,-,-,.
SMILES,EWS-Fli inh,HIV Env fusion,PAX8 inh HTS,FN deposit inh,PGC1a acetyl inh,FGF22 binding
CCCC(=O)Nc1ccc2c(c1)C(=O)N(C)C[C@@H](OC)[C@H](C)CN(C(=O)CC1CC1)[C@@H](C)CO2,-,-,-,-,-,-
COc1ccc(-c2cnc3c(c2)C(=O)N([C@@H](C)CO)C[C@@H](C)[C@@H](CN(C)C(=O)Cc2ccccn2)O3)cc1,-,-,.,.,-,-
CO[C@@H]1CN(C)C(=O)c2ccc(NC(=O)C3CCOCC3)cc2OC[C@@H](C)N(C(=O)Nc2ccc(C(F)(F)F)cc2)C[C@H]1C,-,-,-,-,-,-
C[C@H](CO)N1C[C@H](C)[C@@H](CN(C)S(=O)(=O)c2cccs2)OCCCC[C@H](C)Oc2ccc(NS(=O)(=O)c3ccc(F)cc3)cc2C1=O,-,-,-,-,-,-
C[C@H]1CCCCO[C@@H](CN(C)C(=O)Nc2ccccc2)[C@@H](C)CN([C@@H](C)CO)C(=O)c2cc(NS(C)(=O)=O)ccc2O1,-,-,-,-,-,-
CN1/C(=C/C=C/c2n(C)c3cc([N+](=O)[O-])c([N+](=O)[O-])cc3[n+]2C)C(C)(C)c2ccccc21,-,-,100.0,-,.,-
N#C[C@H]1[C@H](c2ccc(C#Cc3ccccc3F)cc2)[C@H](CO)N1C(=O)C1CCC1,65.6,-,87.0,-,-,-
CCC(=O)N1[C@H](CN(C)C(C)=O)[C@@H](c2ccc(C3=CCCC3)cc2)[C@@H]1CO,-,.,-,.,-,-
COc1ncccc1C(=O)NC1CCCc2c1cnn2-c1ccc(C)c(C)c1 (centres undefined),-,-,-,31,-,-
COc1ccccc1C(=O)Nc1nc2ccccc2[nH]1,92,73,129,-,.,-
Cc1ccc(S(=O)(=O)Nc2ccc3c(c2)C(=O)N([C@@H](C)CO)C[C@@H](C)[C@H](CN(C)S(=O)(=O)c2ccc(Cl)cc2)OCCCC[C@@H](C)O3)cc1,-,-,84.3,-,-,-
CCC(c1nc2ccccc2[nH]1)n1c(-c2ccc3cc[nH]c3c2)nc2ccccc21 (centres undefined),-,-,-,-,.,1.5
CCOC(=O)[C@@H]1[C@H]2COc3ccccc3[C@H]2N2C(=O)N(c3ccc(C)cc3)C(=O)[C@]12C,-,-,-,-,-,-
C[C@@H](C(=O)Nc1ccc2ccccc2c1)[C@H]1C[C@]1(C)[C@H](NC(=O)c1cccnc1)c1ccccc1,-,68.4,-,-,.,-
CC(OC(=O)c1ccc(NC(=O)CC#N)cc1)C(=O)NCCC1=CCCCC1 (centres undefined),-,76,-,-,-,-
C[C@H](CO)N1C[C@H](C)[C@H](CN(C)Cc2ccc(Cl)c(Cl)c2)OCCCC[C@H](C)Oc2ccc(NC(=O)c3ccccc3)cc2C1=O,-,-,-,-,-,-
COc1cccc(S(=O)(=O)Nc2ccc3c(c2)C(=O)N(C)C[C@H](OC)[C@@H](C)CN(Cc2ccccc2F)[C@@H](C)CO3)c1,-,.,65,-,-,-
Cc1ccc(-c2nc3ncccc3o2)cc1NC(=O)c1ccco1,.,-,.,31.8,-,.
CC1CCCC(NC(=O)COC(=O)C2=COCCO2)C1C (centres undefined),-,-,-,-,-,44
C[C@]1(C(=O)NCc2cc(F)cc(C(F)(F)F)c2)C=C[C@@H](Cc2ccccc2)N1C(=O)c1ccccc1,-,56.2,-,-,.,-
C[C@H]1CN([C@@H](C)CO)S(=O)(=O)c2ccc(C3=CCCCC3)cc2O[C@@H]1CN(C)Cc1ccccn1,65.4,-,-,-,-,-

# Screening results as filed in PubChem.
